Legend:
Cavia porcellus [1] = organism: Cavia porcellus; experiment: Functional efficacy compared to 1 uM muscarine and the maximum response to carbachol in guinea pig isolated atria
Cavia porcellus [2] = organism: Cavia porcellus; experiment: (§1) Determined for potency (muscarinic agonistic activity) expressed in guinea pig ileum in vitro; details: read-out: Log EC50 (converted)
Cavia porcellus [3] = organism: Cavia porcellus; experiment: (§2) Determined for potency (muscarinic agonistic activity) expressed in guinea pig isolated atria in vitro; details: read-out: Log EC50 (converted)
Rattus norvegicus [4] = organism: Rattus norvegicus; experiment: (§3) Determined for potency (muscarinic agonistic activity) expressed in superior cervical ganglion in vitro; assay type: functional; details: for EC50: Rattus norvegicus, Superior cervical ganglion
Outline: (§4)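 Potentials were recorded by grease-gap between the ganglion body and the internal carotid nerve. Semicumulative concentration–response curves used 1-min agonist superfusions every 10 min. Potency is given as −log EC50 (M). Efficacy is the ratio to the maximum response to 1 µM (±)-muscarine chloride.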

Cavia porcellus [5] = organism: Cavia porcellus; experiment: Functional efficacy compared to 1 uM muscarine and the maximum response to carbachol in guinea pig ileum
Outline: (§5)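 Agonist-evoked contractions were recorded and concentration–response curves built. EC50 is the concentration giving 50% of that tissue's own maximum, reported as −log EC50 (M).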

Rattus norvegicus [6] = organism: Rattus norvegicus; experiment: Determined for Functional efficacy compared to 1 uM muscarine in superior cervical ganglion; outline: as §4
[7] = molecular target: T1, Muscarinic acetylcholine receptor M2 (Rattus norvegicus) (UniProt P10980)
T1 sequence (whole entry): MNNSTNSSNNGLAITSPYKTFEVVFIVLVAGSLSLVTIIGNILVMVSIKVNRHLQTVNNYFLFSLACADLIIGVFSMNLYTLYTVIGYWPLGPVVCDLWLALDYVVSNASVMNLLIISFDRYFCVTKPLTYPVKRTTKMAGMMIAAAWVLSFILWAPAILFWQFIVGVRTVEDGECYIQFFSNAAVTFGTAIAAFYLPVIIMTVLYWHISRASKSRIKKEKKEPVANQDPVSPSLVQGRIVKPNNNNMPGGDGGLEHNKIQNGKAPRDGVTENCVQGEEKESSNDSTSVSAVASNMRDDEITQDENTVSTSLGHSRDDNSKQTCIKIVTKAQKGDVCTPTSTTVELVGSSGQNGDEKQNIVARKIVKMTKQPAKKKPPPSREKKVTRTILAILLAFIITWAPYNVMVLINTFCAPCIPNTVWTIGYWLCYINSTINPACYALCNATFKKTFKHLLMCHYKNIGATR

[8] = molecular target: T2, Muscarinic acetylcholine receptor M1 (Rattus norvegicus) (UniProt P08482)
T2 sequence (whole entry): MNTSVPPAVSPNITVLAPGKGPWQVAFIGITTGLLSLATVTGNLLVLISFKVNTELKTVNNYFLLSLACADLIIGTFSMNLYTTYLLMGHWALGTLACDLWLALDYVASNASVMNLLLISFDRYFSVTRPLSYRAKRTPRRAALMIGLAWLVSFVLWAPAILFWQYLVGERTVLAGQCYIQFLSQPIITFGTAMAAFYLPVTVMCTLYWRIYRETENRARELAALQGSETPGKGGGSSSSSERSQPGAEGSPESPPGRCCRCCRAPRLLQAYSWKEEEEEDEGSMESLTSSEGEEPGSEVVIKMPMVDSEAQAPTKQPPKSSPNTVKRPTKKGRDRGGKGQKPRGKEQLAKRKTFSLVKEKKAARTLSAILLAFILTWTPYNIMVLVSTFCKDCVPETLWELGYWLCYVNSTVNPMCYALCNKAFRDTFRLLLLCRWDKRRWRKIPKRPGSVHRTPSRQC

Cavia porcellus [9] = organism: Cavia porcellus; experiment: as §1; assay type: functional; outline: as §5
[10] = as §3; assay type: functional, tissue-based, Rattus norvegicus; outline: as §4
Cavia porcellus [11] = organism: Cavia porcellus; experiment: as §2; assay type: functional
[12] = molecular target: T1, Muscarinic acetylcholine receptor M2 (Rattus norvegicus); remark: listed apart in the source
[13] = molecular target: T2, Muscarinic acetylcholine receptor M1 (Rattus norvegicus); remark: listed apart in the source

| Structure (SMILES) | FE (Cavia porcellus [1]) | EC50 (Cavia porcellus [2]) [µM] | EC50 (Cavia porcellus [3]) [µM] | FE (Cavia porcellus [5]) | FE (Rattus norvegicus [6]) | Log EC50 (Rattus norvegicus [4]) | K app [7] [µM] | K app [8] [µM] | further results |
| --- | --- | --- | --- | --- | --- | --- | --- | --- | --- |
| C[C@@H]1OCC2(CN3CCC2CC3)O1.C[C@H]1OCC2(CN3CCC2CC3)O1 (some centres undefined) [listing 1 of 2 here] | 0.8 | 3.31 | 21.9 | 0.8 | 0.7 | – | – | – | EC50 (Rattus norvegicus [4]): 5.75 µM |
| C[C@@H]1OCC2(CN3CCC2CC3)O1 (stereo in doubt; 1B2) [listing 1 of 2 here] | 0.2 | 20 | 100 | 0.7 | 0.7 | -4.56 | – | – | – |
| C[C@@H]1O[C@H](C[N+](C)(C)C)C[C@H]1O [MUSCARINE] | – | – | – | – | 1.1 | – | 2.3 | 28 | EC50 (Rattus norvegicus [4]): 0.17 µM |
| CC1OCC2(CN3CCC2CC3)O1 (centres undefined) [listing 1 of 2 here] | 0.8 | – | – | 0.8 | 0.7 | – | – | – | EC50 (Cavia porcellus [9]): 6.31 µM; Log EC50 [10]: -4.83; EC50 (Cavia porcellus [11]): 83.2 µM |
| CC1OCC2(CN3CCC2CC3)O1 (single isomer, unassigned) [listing 1 of 2 here] | – | – | – | – | – | – | 92 | 66 | – |
| CC1OCC2(CN3CCC2CC3)O1 (single isomer, unassigned) [listing 2 of 2 here] | – | – | – | – | – | < -4 | – | – | EC50 (Cavia porcellus [9]): > 316 µM |
| C[N+](C)(C)CCOC(N)=O.[Cl-] [CARBACHOL] | 1 | 0.102 | 0.209 | 1 | – | – | 1.9 | 45 | – |
| C[C@@H]1OCC2(CN3CCC2CC3)O1 (stereo in doubt; 1B2) [listing 2 of 2 here] | – | – | – | – | – | – | 8.5 | 4.1 | – |
| CC1OCC2(CN3CCC2CC3)O1 (centres undefined) [listing 2 of 2 here] | – | – | – | – | – | – | – | – | K app [12]: 13 µM; K app [13]: 6.8 µM |
| C[C@@H]1OCC2(CN3CCC2CC3)O1 (stereo in doubt; 1A1) [listing 1 of 2 here] | – | – | – | – | – | < -4 | – | – | – |
| C[C@@H]1OCC2(CN3CCC2CC3)O1 (stereo in doubt; 1A1) [listing 2 of 2 here] | – | – | – | – | – | – | 64 | 55 | – |
| C[C@H]1OCC2(CN3CCC2CC3)O1 (stereo in doubt; 1B1) | 0.8 | 2.19 | 14.8 | 0.8 | 0.8 | -5.25 | 2.2 | 2.7 | – |
| C[C@@H]1OCC2(CN3CCC2CC3)O1.C[C@H]1OCC2(CN3CCC2CC3)O1 (some centres undefined) [listing 2 of 2 here] | – | – | – | – | – | – | 8.4 | 5.9 | – |

Source: ChEMBL document CHEMBL1123768, “Synthesis and characterization of all four isomers of the muscarinic agonist 2'-methylspiro[1-azabicyclo[2.2.2]octane-3,4'-[1,3]dioxolane]” (J Med Chem, 1987)
